Published values pooled from the literature.
Protocols differ between the studies behind these lines.
EGFR G719C: Epidermal growth factor receptor (EGFR, Homo sapiens, UniProt P00533, G719C)
EGFR: Epidermal growth factor receptor (EGFR, Homo sapiens, UniProt P00533)
EGFR L858R: Epidermal growth factor receptor (EGFR, Homo sapiens, UniProt P00533, L858R)

CC#CC(=O)N1CCC[C@H]1c1nc(-c2ccc(C(=O)Nc3ccccn3)cc2)c2c(N)nccn12
inhibition (Epidermal growth factor receptor (EGFR, Homo sapiens, UniProt P00533, del752-759); enzyme activity, inhibitor; 1 µM): 0%

C1=C/COCc2cc(ccc2OCCN2CCCC2)Nc2nccc(n2)-c2cccc(c2)COC/1
remaining binding (EGFR G719C; binding; 0.1 µM): 75%

CS(=O)(=NC#N)c1ccccc1Nc1nc(Nc2ccc(CO)nc2)ncc1Cl (stereo not drawn)
remaining activity (EGFR; enzyme activity, inhibitor, radiometric; 1 µM): 98.3%

CCCCC(=O)Nc1ccc(-c2ccc3ncn(CCC)c(=O)c3c2)cn1
remaining binding (Epidermal growth factor receptor (EGFR, Homo sapiens, UniProt P00533, T790M); binding, competition with immobilised ligand; 0.5 µM): 100%

C[C@H]1CC[C@H](n2c3cnccc3c3cnc(Nc4ccc5c(n4)CCN(C(=O)CO)C5)nc32)CC1
remaining signal (Epidermal growth factor receptor (EGFR, Homo sapiens, UniProt P00533, L861Q); cell-free assay; 1 µM): 82%

C#Cc1cnc(Nc2ccnc(CO)c2)nc1Nc1ccccc1S(C)(=O)=NC#N (stereo not drawn)
remaining signal (EGFR L858R; cell-free assay; 1 µM): 63%

C=CC(=O)N1CCC([C@@H]2CCNc3c(C(N)=O)c(-c4ccc(Oc5ccccc5)cc4)nn32)CC1
inhibition (EGFR G719C; cell-free assay; 1 µM): 92%

CN1CCN(C(=O)c2ccc(NC(=O)Nc3ccc(N(C)c4ccnc(Nc5ccc(CS(C)(=O)=O)cc5)n4)cc3)cc2)CC1
remaining binding (EGFR G719C; binding; 1 µM): 95%

COc1ccc2oc(-c3ccc4nc(N)oc4c3)c/c(=N\c3ccccc3NC(=O)CCN)c2c1
remaining signal (Epidermal growth factor receptor (EGFR, Homo sapiens, UniProt P00533, L858R/T790M); cell-free assay; 1 µM): 106%

CO[C@@H]1[C@H](N(C)C(=O)c2ccccc2)C[C@H]2O[C@]1(C)n1c3ccccc3c3c4c(c5c6ccccc6n2c5c31)C(=O)NC4
inhibition (Epidermal growth factor receptor (EGFR, Homo sapiens, UniProt P00533, A750P/del747-749); enzyme activity, inhibitor; 1 µM): 74%

N#Cc1ccc(NC(=O)Nc2ccccc2)cc1
remaining binding (EGFR L858R; cell-free assay, competition with immobilised ligand; 25 µM): 75%

Cc1ccc(NC(=O)c2ccnc(C(F)(F)F)c2)cc1-c1cc(OCCO)nc(N2CCOCC2)c1
remaining binding (Epidermal growth factor receptor (EGFR, Homo sapiens, UniProt P00533, G719S); binding; 1 µM): 100%

COc1c(Cl)cccc1Nc1c(-c2ccncc2OC[C@@H]2COCCO2)[nH]c2c1C(=O)NCC2
inhibition (EGFR; enzyme activity, inhibitor, radiometric; 1 µM): > 80%

COc1ccc2[nH]c3c4[nH]c5ccc(OC)cc5c4c4c(c3c2c1)C(=O)NC4=O
remaining binding (EGFR L858R; binding; 1 µM): 50%

CS(=O)(=O)c1ccccc1Nc1nc(Nc2ccnc(CO)c2)ncc1Cl
remaining activity (EGFR; enzyme activity, inhibitor, radiometric; 1 µM): 94.8%
